Screening data as filed in PubChem.
An excerpt weighted towards active compounds, which were near 0.55% of everything screened.
Rad51 HR inh = human RAD51 strand exchange inhibitors, primary screen, biochemical, fluorescence. DNA repair protein RAD51 homolog 1 (Homo sapiens), Q06609. hRad51 DNA strand exchange, fluorescence dequenching. inhibition, % at 10 µM. 0.085% of 200,000 active. AID 1385, 2008;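 active means inhibition above 40% at the single screening dose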;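 further: 0% = DMSO control wells and 100% = blanks with heterologous ssDNA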
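material = hRad51 filaments on single-stranded DNA | reagent = Donor/quencher-labelled 47-bp dsDNA substrate | compound = 10 µM final, single point | schedule = strand-exchange reaction 15 min at room temperature | measured by = fluorescein emission 520 nm, excitation 485 nm | read-out basis = % inhibition versus plate control and blank means | benchmarks = plate controls and plate blanks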
ABCB1 inh = ABCB1 efflux pump inhibitors, primary screen, cell-based, multiplex, flow cytometry, ABCG2 counter-screen; ATP-dependent translocase ABCB1 (Homo sapiens), P08183; CCRF-Adr cells, JC-1 efflux; inhibition, % at 6.6 µM; 0.067% of 190,000 active; in the data active means inhibition above about 40%;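 further: 0% = vehicle and 100% = reference inhibitor; higher value means more JC-1 retained so stronger ABCB1 efflux block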
HSV replic up = enhancers of HSV replication in host cells, fold increase, host cell viability. HSV replication augmentation in cells. maximum fold increase. 0.005% of 220,000 active. AID 1956, 2009; in the data active means maximum fold increase above about 1.5; inconclusive means no clear call, values can overlap the other calls; tested in PC3 cells
ABCB6 inh 2 = ABCB6 transporter inhibitors, primary screen, K562-ABCB6 cells, flow cytometry, MLPCN library. 0.19% of 360,000 active. ATP-binding cassette sub-family B member 6 (Homo sapiens), Q9NP58. fluorescence ratio to DMSO, % at 10 µM. K562-ABCB6 porphyrin accumulation, 1 h; active compounds read low;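 active means fluorescence ratio to DMSO below 75%, the collection mean minus 3 SD; inconclusive means too few cells collected in the well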;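 further: signal is porphyrin accumulated inside mitochondria; 100% equals median channel fluorescence of DMSO control wells; lower ratio means ABCB6 inhibition with less porphyrin fluorescence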
ABCG2 block = ABCG2 efflux pump inhibitors, primary screen, multiplex with ABCB1, IgMXP3 cells, flow cytometry; inhibition, % at 6.6 µM; AID 1325, 2008; JC-1 efflux; 0.1% of 190,000 active; Broad substrate specificity ATP-binding cassette transporter ABCG2 (Homo sapiens), Q9UNQ0;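 active means inhibition above 80%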;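 further: 0% = DMSO and 100% = nicardipine control wells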
Target sequence (Q9UNQ0 whole entry, looked up): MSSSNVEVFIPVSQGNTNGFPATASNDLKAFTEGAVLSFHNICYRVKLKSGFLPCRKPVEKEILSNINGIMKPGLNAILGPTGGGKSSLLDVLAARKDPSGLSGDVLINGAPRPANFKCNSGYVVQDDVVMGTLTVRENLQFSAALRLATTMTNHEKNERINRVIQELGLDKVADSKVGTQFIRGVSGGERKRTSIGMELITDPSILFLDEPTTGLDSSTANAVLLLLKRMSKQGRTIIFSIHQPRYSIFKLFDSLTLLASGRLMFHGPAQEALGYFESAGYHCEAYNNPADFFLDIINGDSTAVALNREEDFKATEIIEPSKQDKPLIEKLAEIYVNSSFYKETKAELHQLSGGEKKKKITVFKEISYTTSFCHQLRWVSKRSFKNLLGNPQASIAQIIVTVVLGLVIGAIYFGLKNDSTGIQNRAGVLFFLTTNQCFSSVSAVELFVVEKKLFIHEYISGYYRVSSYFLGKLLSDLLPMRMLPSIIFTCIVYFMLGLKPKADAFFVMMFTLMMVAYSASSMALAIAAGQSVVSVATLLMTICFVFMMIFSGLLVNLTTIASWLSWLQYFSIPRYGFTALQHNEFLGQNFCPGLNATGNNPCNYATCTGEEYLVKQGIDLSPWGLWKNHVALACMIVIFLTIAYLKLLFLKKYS
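Incubation: cells with compound and JC-1, 10 min at 25 °C, rotating, no wash / Test system: IgMXP3 (ABCG2) plus far-red-tagged CCRF-Adr (ABCB1) cells / Compound dosing: one concentration, 6.6 µM final / Also added: JC-1 fluorescent substrate / Evaluation: efflux inhibition in percent versus controls / Detection: flow cytometry, 530 nm JC-1 signal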
p97 ATPase inh = inhibitors of human p97 ATPase, primary screen, biochemical | recombinant p97 ATPase, Kinase-Glo ATP luminescence, 3 h | inhibition, % at 8 µM | 0.42% of 220,000 active; in the data active means inhibition above about 15%;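 further: 0% = DMSO vehicle and 100% = wells lacking enzyme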
p97 confirm = p97 ATPase inhibitors, retest, confirmation, biochemical; shares compounds with p97 ATPase inh; recombinant p97 ATPase, Kinase-Glo ATP luminescence; inhibition, % at 8 µM; 44% of 760 active; AID 1517, 2009;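 active means percent inhibition of p97 ATPase above a set limit, the primary screen's mean plus 3 SD, cut at about 15% in these data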;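 further: 0% = DMSO wells and 100% = wells lacking p97 protein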
Numbers without * were called inactive; i = inactive; ? = inconclusive; . = no result given.

SMILES	Rad51 HR inh	ABCB1 inh	HSV replic up	ABCB6 inh 2	ABCG2 block	p97 ATPase inh	p97 confirm
COc1cccc(-c2nc(-c3ccccc3)c3ccc(Cl)cc3n2)c1	.	.	.	94	.	.	.
Cn1cccc1CC(=O)NNC(=O)Nc1ccc(Cl)cc1	.	0	i	98	25	19*	7
Cc1onc(-c2c(Cl)cccc2Cl)c1C(=O)c1ccccc1	10	.	i	99	.	2	.
Cc1cc(=O)n2[nH]c(-c3ccsc3-n3c(C)ccc3C)cc2n1	.	.	i	99	.	23*	12
CCOC(=O)c1c(NC(N)=O)sc(C)c1C	-1	0	i	95	2	0	.
Oc1[nH]c2ccc(Br)cc2c1N=NC(=S)Nc1ccc(F)cc1	2	.	i	93	.	3	.
Cn1ccs/c1=N\S(=O)(=O)c1ccc(F)cc1	-4	1	i	152	10	18*	1
C[n+]1cccc2cccc([O-])c21	10	.	i	98	.	37*	20*
COc1ccc2c(c1)c(/C=N/Nc1nc3ccccc3[nH]1)c(C)n2C	11	.	i	92	.	33*	11
O=C(Nc1ccc(N2CCOCC2)cc1)Nc1ccc2nc(-c3ccco3)c(-c3ccco3)nc2c1	1	0	i	100	-1	3	.
O=C(NC(=S)N1CCCCC1CO)c1cccs1 (centres undefined)	.	.	.	98	.	.	.
COc1ccc(N2C(=O)C3C(c4ccc(OC)cc4O)NC(Cc4ccccc4)(C(=O)O)C3C2=O)cc1 (centres undefined)	-12	0	i	102	2	18*	7
COc1ccc(-c2nc3c(Cl)cc(C(F)(F)F)cn3c2Cc2ccsc2)cc1OC	.	.	.	97	.	.	.
CCOC(=O)C(C)Oc1cccc2c(=O)n(CC(=O)Nc3ccc4c(c3)OCCO4)ccc12 (centres undefined)	0	0	i	100	0	35*	8
Cc1cc2cccc(C)c2nc1SCC(=O)NNC(=O)c1ccco1	6	0	i	97	4	3	.
Cc1ccc(N/C(C(Cl)=C(Cl)Cl)=C(/Cl)[N+](=O)[O-])c(C)c1	3	0	i	104	0	19*	21*
CC(Oc1ccccc1)c1ccnc2nc(N3CCOCC3)nn12 (centres undefined)	-2	0	i	96	0	2	.
CC(=O)c1cccc(NC(=O)C2C(c3ccccc3)C2(Cl)Cl)c1 (centres undefined)	13	0	i	97	7	28*	32*
O=C(NCCCO)Nc1ccc2nc(-c3ccco3)c(-c3ccco3)nc2c1	.	0	.	.	-2	25*	23*
NNC(=O)c1nnsc1-c1csnn1	.	.	.	101	.	.	.
O=C(NCCc1ccncc1)Nc1cccc(Cl)c1	3	0	i	108	2	4	.
COc1ccc(CCn2c(N)c(C(=O)NCc3ccco3)c3nc4ccccc4nc32)cc1	.	-1	i	111	-1	16*	3
CCOC(=O)CN1C(=O)N[C@@H](c2ccccc2)[C@@H](C(=O)OC)[C@H]1C	2	.	i	97	.	.	.
COc1ccc2nc(SCC(=O)Nc3ccccc3)[nH]c2c1	9	1	i	101	1	5	.
Cc1ccc2c(COC(=O)C3CC(=O)N(c4ccc5c(c4)OCCO5)C3)cc(=O)oc2c1 (centres undefined)	.	.	.	98	.	.	.
SMILES	Rad51 HR inh	ABCB1 inh	HSV replic up	ABCB6 inh 2	ABCG2 block	p97 ATPase inh	p97 confirm
COc1cccc(-c2nc(N3CCC(C)CC3)c3ccccc3n2)c1O	0	4	i	91	44	1	.
CC1CC(C)(C)NC(=S)N1CCC(=O)N1CCN(c2ccccc2)CC1 (centres undefined)	2	-1	i	99	-3	15*	3
COc1cccc(CNC(=O)[C@@H]2CCCN2C(=O)[C@H]2CCCCN2C(=O)c2cccc(Cl)c2)c1	.	.	.	94	.	.	.
COc1ccc([C@H]2C[C@@H](O)[C@H](n3cc(C4CC4)nn3)CN2C(=O)c2cccs2)cc1	.	.	.	103	.	.	.
CCN(CC)c1cccc(OC2=NS(=O)(=O)c3ccccc32)c1	-9	0	i	113	1	19*	9
O=C(N/N=C/c1cccs1)c1cc(-c2cccc3ccccc23)n[nH]1	-1	0	i	113	-3	16*	27*
Cc1c2ccccc2nc2c(F)c(NCCO)c(F)c(F)c12	-14	0	i	235	7	9	.
Cc1[nH][nH]c(=O)c1C(c1ccc(-c2cccc(C(=O)O)c2)o1)c1c(C)[nH][nH]c1=O	0	1	i	99	1	19*	12
C=CCNC(=O)C(C#N)c1nc2ccccc2nc1N1CCCCCC1 (centres undefined)	-7	0	i	114	2	21*	-2
COc1cccc(C(=O)NCc2ccc3c(c2)cc(C)n3C)c1	-10	1	?	108	2	20*	8
CCCCCn1c(NC(=O)c2ccco2)c(S(=O)(=O)c2ccc(C)cc2)c2nc3ccccc3nc21	0	0	i	109	1	26*	10
C[C@@H]1CCCCO[C@H](CN(C)C(=O)Cc2ccccc2)[C@@H](C)CN([C@H](C)CO)C(=O)c2cc(N(C)C)ccc2O1	.	.	.	98	.	.	.
COc1cc(C=NO)nc(-c2ccccn2)c1	.	.	.	100	.	.	.
CCC(CC)c1nn2c(N)c(/C=C3\C(C)=Nc4ccccc43)c(=O)nc2s1	3	.	i	100	.	24*	25*
CN(C(=S)Nc1cccnc1)c1ccc(O)cc1	.	0	i	91	8	18*	7
COc1ccc(CCn2c(N)c(C(=O)NCc3ccco3)c3nc4ccccc4nc32)cc1OC	-5	2	i	105	3	4	.
COc1cc2nc(SCC(N)=O)n(CCC3=CCCCC3)c(=O)c2cc1OC	-4	1	i	96	4	2	.
Cc1ccc(S(=O)(=O)c2c(N)n(CCCO)c3nc4ccccc4nc23)cc1	1	1	i	101	3	-1	.
CCN(CC(=O)Nc1ccccc1C(F)(F)F)C(=O)CN1C(=O)NC(C)(c2ccc3ccccc3c2)C1=O (centres undefined)	.	.	.	100	.	.	.
Cc1c(O)ccc2c(O)c(NC(=O)c3ccc4c(c3)CCC(C)(C)O4)c(=O)oc12	-5	.	i	102	.	29*	0
Cc1ccc(S(=O)(=O)n2ccc3c(OCCOCCNCc4ccc(F)cc4)cccc32)cc1	.	.	.	81	.	.	.
